The target in test [1] is T1, 3'-5' exonuclease crn-4 (Caenorhabditis elegans) (UniProt Q10905).
T1 sequence (whole entry): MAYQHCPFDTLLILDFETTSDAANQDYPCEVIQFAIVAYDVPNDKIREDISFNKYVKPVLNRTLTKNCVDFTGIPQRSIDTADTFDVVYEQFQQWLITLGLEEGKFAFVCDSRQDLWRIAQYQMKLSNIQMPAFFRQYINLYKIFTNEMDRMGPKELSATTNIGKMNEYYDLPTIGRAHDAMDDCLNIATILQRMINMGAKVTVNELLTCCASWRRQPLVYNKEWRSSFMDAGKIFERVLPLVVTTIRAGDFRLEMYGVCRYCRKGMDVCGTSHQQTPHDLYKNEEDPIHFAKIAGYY
Kind of test: (§1) Inhibition of GST-tagged Caenorhabditis elegans CRN-4 exonuclease activity expressed in Escherichia coli BL21 (DE3) pLysS preincubated for 10 mins followed by [gamma-32P]ATP labelled 11-nucleotide ssRNA substrate addition for 30 mins by PAGE based autoradiography.

The target of test [2] is T2, Ribonuclease T (Escherichia coli (strain K12)) (UniProt P30014).
T2 sequence (whole entry): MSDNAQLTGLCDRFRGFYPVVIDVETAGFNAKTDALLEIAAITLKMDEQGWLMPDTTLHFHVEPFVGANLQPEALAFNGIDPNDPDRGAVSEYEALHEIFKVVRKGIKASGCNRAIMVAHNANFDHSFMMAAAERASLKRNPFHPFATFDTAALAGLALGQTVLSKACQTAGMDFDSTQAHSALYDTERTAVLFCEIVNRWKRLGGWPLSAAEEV
Kind of test: (§2) Inhibition of N-terminal His-tagged recombinant Escherichia coli K-12 RNase T exonuclease activity expressed in Escherichia coli BL21-CodonPlus(DE3)-RIPL preincubated for 10 mins followed by [gamma-32P]ATP labelled 11-nucleotide ssDNA substrate addition for 40 mins by PAGE based autoradiography.

The target in test [3] is T1, 3'-5' exonuclease crn-4 (Caenorhabditis elegans). Kind of test: (§3) Inhibition of 5'-[gamma-32P]ATP-labelled 11-nucleotide ssRNA binding to Caenorhabditis elegans GST-tagged CRN-4 expressed in Escherichia coli BL21 (DE3) pLysS at 1 mM preincubated for 10 mins followed by substrate addition measured after 20 mins by TBE gel electrophoresis mobility shift assay. The method, boiled down: (§4)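 Gel-shift assay. Inhibitor was mixed with protein (CRN-4 or RNase T) for 10 min at room temperature, then 20 nM 5′-32P-labelled 11-nt substrate was added (RNA for CRN-4, DNA for RNase T). Buffer: 50 mM Tris-HCl pH 7.0, 120 mM NaCl, 10 mM EGTA, 40 mM EDTA, ±10% DMSO, 20 min at room temperature. Complexes were resolved on 20% TBE gels and read by phosphorimaging.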

Test [4] relates to Mammarenavirus lassaense. Kind of test: Inhibition of Lassa virus N-terminal His-tagged NP exonuclease domain (342 to 569 residues) expressed in Escherichia coli Tuner (DE3) using FAM-labeled 20-nucleotide ssRNA preincubated for 10 mins followed by substrate addition measured after 60 mins by PAGE based […]. The method, boiled down:
(§5)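 Purified NP exonuclease domain (2 μM), alone or with inhibitor, was incubated with 1 μM 5′-FAM-labelled RNA (20-nt ssRNA or stem-loop with 4-nt 3′ overhang). Buffer: 120 mM NaCl, 2 mM MgCl2, 20 mM Tris-HCl pH 7.0, ±10% DMSO, room temperature, 60 min. Products were run on 20% denaturing gels under UV. Cleavage was quantified across inhibitor concentrations to calculate IC50.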

In test [5] the test system is Mammarenavirus lassaense. In words: (§6) Inhibition of Lassa virus N-terminal His-tagged NP exonuclease domain (342 to 569 residues) expressed in Escherichia coli Tuner (DE3) using 3'-overhang 4-nucleotide stem-loop RNA preincubated for 10 mins followed by substrate addition measured after 60 mins by PAGE based […]. In outline:
as §5

A short description of test [6]: as §6. The arrangement: species or system Mammarenavirus lassaense. In outline:
as §5

In another test the test system is Geobacillus phage GBSV1. Kind of test: Inhibition of recombinant GST-fused Geobacillus phage GBSV1-NSN expressed in Escherichia coli BL21 (DE3) at 10 mM using RNA/DNA as substrate after 15 mins by spectrophotometry relative to control.
The target of test [7] is T2, Ribonuclease T (Escherichia coli (strain K12)). Kind of test: (§7) Inhibition of 5'-[gamma-32P]ATP-labelled 11-nucleotide ssDNA binding to recombinant Escherichia coli K-12 N-terminal His-tagged RNase T expressed in Escherichia coli BL21-CodonPlus(DE3)-RIPL at 1 mM preincubated for 10 mins followed by substrate addition measured after 20 mins by TBE gel electrophoresis mobility shift assay. In outline:
as §4

For test [8], the target named is 3'-5' exonuclease crn-4 (Caenorhabditis elegans) (UniProt Q10905). The test is described as §1. This is another data set of the same source.
Test [9] addresses Ribonuclease T (Escherichia coli (strain K12)) (UniProt P30014). The test is described as §2. This is another data set of the same source.
In test [10] the target is 3'-5' exonuclease crn-4 (Caenorhabditis elegans) (UniProt Q10905). Described as §3. In outline: as §4
This is another data set of the same source.

Test [11] has as its target Ribonuclease T (Escherichia coli (strain K12)) (UniProt P30014). The test is described as §7. The method, boiled down:
as §4
The source holds these as a separate data set.

Active and inactive are the calls of the source. No cut-off for these calls is given here. Where only a bound is given, the exact number is not on record here.

One may read the inhibition as the drop in the measured response relative to a control, in per cent. Take `O=C(N[C@H](CC1CCCCC1)C(=O)O)OCC1c2ccccc2-c2ccccc21`: the INH (in test [1]; in test [2]; in the test with Mammarenavirus lassaense [4]; in the test on Mammarenavirus lassaense [5]) was 1 mM in each case. The inhibition result in test [3] was “Active”.

Usually IC50 stands for the concentration needed to halve the response being measured. Read a high IC50 as a need for much substance. Consider `O=S(=O)(O)c1cc(O)c2c(O)c(/N=N/c3cccc4ccccc34)c(S(=O)(=O)O)cc2c1`, for which the INH in test [1] was found to be 0.01 mM; in test [2], 0.1 mM; in the test with Mammarenavirus lassaense [4] it was 0.1 mM; with Mammarenavirus lassaense [5] it was 0.1 mM. For the same compound, the inhibition result in test [3] was “Active”. In test [6], the IC50 is 66.2 µM. In the test on Mammarenavirus lassaense [5], the inhibition result was “Dose-dependent effect”.

Take `O=C(O)c1cc2cccc([N+](=O)[O-])c2[nH]1`: the INH is above 1 mM in [1], 1 mM in test [2], 1 mM in the test with Mammarenavirus lassaense [4] and 1 mM with Mammarenavirus lassaense [5].

In the case of `O=C(O)CC(O)(CC(=O)O)C(=O)O`, the INH in test [1] was above 1 mM; in test [2], 1 mM; with Mammarenavirus lassaense [4], 1 mM; in the test with Mammarenavirus lassaense [5], 1 mM. In the test with Geobacillus phage GBSV1, the inhibition amounted to 40%.

On to `O=C(O)c1ccc(Nc2nc(Cl)nc(Cl)n2)cc1-c1c2ccc(=O)cc-2oc2cc(O)ccc12`, for which the INH (in test [1]; in test [2]; in the test with Mammarenavirus lassaense [4]; in the test on Mammarenavirus lassaense [5]) was 1 mM throughout.

For the compound `O=C(O)c1cc(SSc2ccc([N+](=O)[O-])c(C(=O)O)c2)ccc1[N+](=O)[O-]`, the INH came to 0.1 mM in test [1], 0.1 mM in [2], 1 mM with Mammarenavirus lassaense [4] and 1 mM with Mammarenavirus lassaense [5]. In addition, the inhibition entry in test [3] and in test [7] was “Active” each time.

Turning to p-Chloromercuribenzenesulfonate, the INH came to 0.01 mM in [8], 0.01 mM in test [9], 1 mM in the test with Mammarenavirus lassaense [4] and 1 mM in the test on Mammarenavirus lassaense [5]. In addition, the inhibition result in [10] and in test [11] was “Active” in each case.

With `O=C(O)C1=CC(=C(c2ccc(O)c(C(=O)O)c2)c2ccc(O)c(C(=O)O)c2)C=CC1=O` [AURINTRICARBOXYLIC ACID], the INH in test [1] was 0.1 mM; in [2], 0.01 mM; with Mammarenavirus lassaense [4] it was 0.01 mM; in the test with Mammarenavirus lassaense [5], 0.01 mM. The inhibition result in test [3] and in test [7] was “Active” each time. The compound also yielded an IC50 in [6] of 6.8 µM. In addition, the inhibition result in the test with Mammarenavirus lassaense [5] is “Dose-dependent effect”.

For the origin of these results see ChEMBL document CHEMBL3853325, “Identification of Inhibitors for the DEDDh Family of Exonucleases and a Unique Inhibition Mechanism by Crystal Structure Analysis of CRN-4 Bound with 2-Morpholin-4-ylethanesulfonate (MES)” (J Med Chem, 2016).
